A selection: hits, their analogues and other compounds. The true share with any hit is near 2.7%.
S100A4 inh HTS: blocks human S100A4 binding to myosin IIA peptide; 360,000 compounds, 0.14% hits; S100A4/TAMRA-MyoIIA peptide fluorescence polarization; inhibition, % at 10.7 µM;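 active means mean inhibition of at least 70% across replicates, with every replicate also reaching that level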
Target sequence (P26447 whole entry, looked up): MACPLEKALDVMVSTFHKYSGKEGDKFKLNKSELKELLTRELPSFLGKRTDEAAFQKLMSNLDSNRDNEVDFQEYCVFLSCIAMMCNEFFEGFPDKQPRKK
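System – human S100A4 monomer protein, biochemical binding assay · Buffer or medium – Calcium-containing HEPES buffer, pH 7.2 · Timing – 5 min between mix addition and reading · Also added – TAMRA-labelled myosin IIA heavy-chain peptide probe, 5 nM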
HIV Env fusion: HIV envelope-mediated fusion inhibition | AID 651610 | inhibition, % at 12.3 µM | HeLa-JRFL Env/CEM21 cell fusion, luciferase | 360,000 compounds, 1.1% hits;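 active means mean replicate inhibition score of at least 50 and every replicate individually at or above 50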
E-selectin induc: E-selectin induction on HUVECs | HUVEC E-selectin immunofluorescence imaging; normalized: neutral wells 0, TNF-alpha wells 100 | activation, % at 7.58 µM | 260,000 compounds, 0.37% hits;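 active means mean E-selectin-positive cell signal at least 10% of the positive control, reached in at least 60% of replicates, without over 20% cell loss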
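Material: HUVEC primary endothelial cells; Amount: 3,000 cells per well; Dosing: single concentration; Medium: EGM-2 growth medium on 0.1% gelatin-coated wells; Read-out basis: percent E-selectin-positive cells; Signal: immunofluorescence imaging; Control set: TNF-alpha, DMSO.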
F508del corr: correctors of CFTR F508del function in bronchial epithelial cells; CFBE cells, YFP halide quenching; stimulated with forskolin plus potentiator P3; % fluorescence drop versus neutral controls; activity (quench increase), % at 7.58 µM; 350,000 compounds, 0.36% hits;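 active means mean added fluorescence quench of at least 8% versus neutral control, with both replicates also reaching 8%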;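 further: cells transiently co-express mutant CFTR-F508del with the halide-sensitive YFP; corrector assay measuring rescue of mutant channel to the surface after 24 h compound exposure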
FGF22 binding: FGF22 (human) thermal shift binding | recombinant FGF22 thermal shift, SYPRO orange fluorescence; percent of sucrose octasulfate shift, DMSO zero | Q9HCT0 | activity (Tm shift, normalised), % at 9.99 µM | 340,000 compounds, 1.5% hits;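 active means mean Tm shift, scaled 0 neutral to 100 positive control, at about 1.3% or above, every replicate too, limit read from the data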
Target sequence (Q9HCT0 whole entry, looked up): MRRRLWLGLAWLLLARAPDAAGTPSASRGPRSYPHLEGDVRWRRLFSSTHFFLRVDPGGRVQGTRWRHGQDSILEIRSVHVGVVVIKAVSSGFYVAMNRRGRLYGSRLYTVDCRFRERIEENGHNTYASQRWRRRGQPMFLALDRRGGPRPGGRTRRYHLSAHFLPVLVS
Hits are given with their value; . = inactive; / = no result given; [ ] = dose if it differs, or a comment.

SMILES | S100A4 inh HTS | HIV Env fusion | E-selectin induc | F508del corr | FGF22 binding
CC(=O)NS(=O)(=O)c1ccc(NC(=O)CSc2ccc(Cl)cc2)cc1 | . | . | / | 9.6 | .
COc1ccc(S(=O)(=O)N[C@H]2CC[C@H](CC(=O)NCc3ccccc3F)O[C@H]2CO)cc1 | . | . | . | . | .
CCC(=O)Nc1ccc2c(c1)OC[C@@H](C)N(C(=O)CC1CC1)C[C@H](C)[C@@H](OC)CN(C)C2=O | . | / | . | . | .
CC(=O)c1ccc(NC(=O)c2cc(Cl)nc3ccccc23)cc1 | . | . | / | . | 43
C[C@@H](O)C#Cc1ccc2c(c1)O[C@@H](CN(C)C(=O)c1ccccc1)[C@@H](C)CN([C@@H](C)CO)S2(=O)=O | . | . | . | . | .
Cc1cccc(NC(=O)c2cc(C)nc3ccccc23)c1 | . | . | 61 | . | .
C[C@H](CO)N1C[C@H](C)[C@@H](CN(C)Cc2ccc(Oc3ccccc3)cc2)Oc2ccc(NC(=O)Nc3ccc(C(F)(F)F)cc3)cc2C1=O | . | / | 273 | . | .
CC(=O)N[C@@H]1CC[C@H](CC(=O)NCC2CCCCC2)O[C@H]1CO | . | . | . | . | .
Cc1noc(C)c1NC(=O)Nc1ccc2c(c1)C(=O)N(C)[C@H]1CC[C@@H](CC(=O)NCc3ccc(Cl)cc3)O[C@@H]1CO2 | . | . | . | / | .
CC1=CC2=NC(=O)/C(=C/c3cccn3Cc3ccccc3)C(=N)N2O1 | . | . | . | . | .
CC(C)NC(=O)Nc1ccc2c(c1)C(=O)N([C@@H](C)CO)C[C@@H](C)[C@@H](CN(C)C(=O)NC1CCCCC1)OCCCC[C@@H](C)O2 | . | . | . | . | .
C[C@@H]1CN([C@H](C)CO)S(=O)(=O)c2ccc(C#Cc3ccccc3)cc2O[C@H]1CN(C)C(=O)C1CC1 | . | 58[16.7 µM] | . | . | .
COc1ccc(N(C(=O)CSCC(=O)Nc2cc(C)on2)C(C(=O)NC2CCCCC2)c2ccc(O)c(O)c2)cc1 (configuration not stated) | . | 57 | . | / | .
CC(=O)C1=C(C)N(Cc2ccc(Cl)cc2)C(=S)NC1c1ccc(Cl)cc1 (configuration not stated) | . | 60.1 | . | . | .
C[C@@H]1CCCCO[C@@H](CN(C)C(=O)Nc2ccccc2)[C@@H](C)CN([C@H](C)CO)C(=O)c2cc(NS(=O)(=O)c3cn(C)cn3)ccc2O1 | . | . | . | . | .
O=C(CCC1CCCN(C(=O)c2ccc3c(c2)OCO3)C1)NCc1ccc(F)c(F)c1 (configuration not stated) | . | . | . | . | 43
COc1ccccc1NC(=S)N1CCCCCC1 | . | / | 65 | . | .
COc1ccc2nc(C)cc(N3CCC(C(N)=O)CC3)c2c1 | . | . | . | . | 43
O=C(Nc1ccc(OCc2ccccc2)cc1)c1ccccc1 | . | . | . | . | .
COc1ccc2[nH]c3c(C)c4ccncc4c(C)c3c2c1 | . | / | / | 16 | .
CCOC(=O)[C@@H]1[C@H]2COc3ccc(Br)cc3[C@@H]2N2C(=O)N(c3cccc(F)c3)C(=O)[C@@]12C | . | 75.2 | / | . | .
O=C(NCCc1ccc(Cl)cc1Cl)c1ccc2nc[nH]c2c1 | . | . | / | . | .
CC(C)(C)n1nnnc1C(c1cccnc1)N(Cc1ccccc1)Cc1cccs1 (configuration not stated) | / | 56.6 | / | / | /
CCN(C(=O)CSc1nnc(C)n1-c1ccc(C)cc1)c1c(N)n(Cc2ccccc2)c(=O)[nH]c1=O | . | . | . | 19.5 | .
Cn1c(CC(=O)NN)c(Sc2ccccc2)c2ccccc21 | . | . | . | 12 | .
SMILES | S100A4 inh HTS | HIV Env fusion | E-selectin induc | F508del corr | FGF22 binding
O=C(N/N=C/c1c(O)ccc2ccccc12)C(=O)N1CCCC1 | . | . | . | 12.9 | .
CCCC#Cc1ccc2c(c1)O[C@H](CN(C)S(=O)(=O)c1cccc(F)c1)[C@H](C)CN([C@@H](C)CO)S2(=O)=O | . | 64[16.7 µM] | . | . | .
Cc1cccc(NC(=O)Nc2ccc3c(c2)C(=O)N(C)[C@H]2CC[C@@H](CC(=O)O)O[C@@H]2CO3)c1 | . | . | . | . | .
CN1C(=O)c2cc(NC(=O)Cc3ccccc3)ccc2OC[C@@H]2O[C@H](CC(=O)O)CC[C@@H]21 | . | . | . | . | .
CCCCCn1ccc(=O)c2c(C(F)(F)F)nccc21 | / | 50.8 | / | / | /
C[C@H](CO)N1C[C@H](C)[C@H](CN(C)Cc2cccc(C(F)(F)F)c2)Oc2ncc(C#Cc3ccccc3)cc2C1=O | . | / | . | . | .
O=C(C[C@@H]1CC[C@H]2[C@@H](COC[C@@H](O)CN2C(=O)Nc2ccccc2)O1)NCCCN1CCOCC1 | . | / | . | . | .
Cc1ccc(SCCC(=O)NNC(=O)c2ccccc2F)cc1 | . | . | . | . | 43
C[C@@H]1CN([C@@H](C)CO)C(=O)c2cc(-c3cccc(F)c3)cnc2O[C@@H]1CN(C)CC1CCOCC1 | . | . | . | . | .
CC(C)(C)C(=O)Nc1nc2c(s1)CN(Cc1ccccc1)CC2 | . | . | / | . | 43
CC(C(=O)N1CCOCC1)N1C(=O)c2cccc3cccc(c23)C1=O (configuration not stated) | . | . | . | . | .
O=C(Nc1cccc(F)c1)N1CC(=O)N2[C@H](CO)[C@H](c3ccc(-c4cccc(F)c4)cc3)[C@@H]2C1 | . | / | . | . | /
CC1CN(S(=O)(=O)c2cc(C(=O)NCCC3=CCCCC3)ccc2Cl)CC(C)O1 (configuration not stated) | . | 68 | . | . | .
C[C@@H]1CN([C@@H](C)CO)C(=O)c2cc(NS(=O)(=O)c3ccc(Cl)cc3)ccc2O[C@@H](C)CCCCO[C@H]1CN(C)C(=O)Cc1ccccc1 | . | . | . | . | .
COc1cccc(S(=O)(=O)N[C@H]2C=C[C@@H](CC(=O)NCc3ccccc3)O[C@H]2CO)c1 | . | . | . | . | .
CCOC(=O)[C@@H]1[C@H]2COc3ccc(Br)cc3[C@@H]2N2C(=O)N(c3ccc(F)cc3)C(=O)[C@@]12C | . | 99.9 | . | . | .
CCOc1cc(/C=N/NC(=O)C(N)=O)cc(Br)c1O | . | . | / | . | 43.3
CCc1ccc(-c2cn3c(n2)SCC3)cc1 | . | . | / | . | 43
COc1cccc(-c2ccc3n(c2=O)C[C@H]2[C@H](CO)[C@@H](C(=O)N4CCOCC4)N[C@@H]32)c1 | 85 | / | . | . | .
C[C@@H]1CCCCO[C@H](CN(C)Cc2ccc3c(c2)OCO3)[C@H](C)CN([C@H](C)CO)C(=O)c2cc(NS(C)(=O)=O)ccc2O1 | . | . | . | . | /
O=C(N/N=C/c1sc(N2CCOCC2)nc1-c1ccccc1)c1ccc(O)cc1 | . | . | / | . | .
